Screening data as filed in PubChem BioAssay.
Rows were chosen to be rich in hits. Some 4.6% of all compounds tested hit in one or more screens of this group.
NALP1 yeast inh = inhibitors of NALP1 inflammasome in yeast; S. cerevisiae NALP1/ASC/caspase-1 growth, X-gal OD620, 72 h; inhibition, % at 10 µM; 280,000 compounds, 0.61% hits; AID 2071; in the data active means inhibition mostly above about 24%, no sharp cut-off; inactive means mostly below about 32%
PolyA inh = yeast polyadenylation inhibition. S. cerevisiae SKY197-pL101 polyadenylation reporter, beta-gal luminescence; efflux-impaired pdr1/pdr3 knockout yeast; score 100 = 6 SD above DMSO. activity score, % at 12 µM. AID 1875. 300,000 compounds, 0.02% hits;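 active means lowest replicate activity score at least 50, where 100 means six control SD above control mean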;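 further: yeast exposed to compound for 9 h at 30 °C; higher score means more reporter readthrough which indicates perturbed polyadenylation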
Arr AP2 block = blocks beta-arrestin peptide binding to AP2 adaptin. 340,000 compounds, 0.31% hits. inhibition, % at 10 µM. AID 504490. FITC-arrestin peptide / GST-AP2 beads, flow cytometry; AP2 beta2 appendage carries R879A mutation;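 active means inhibition above a set limit, near 3 SD of compounds lacking own fluorescence, cut at about 54% in these data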;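 further: plate controls were DMSO wells for no effect and 5 µM unlabelled arrestin peptide for full effect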
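Material – GST-tagged AP2 beta2-adaptin appendage (R879A) on 4 µm glutathione beads · Probe or stimulus – fluorescein-tagged arrestin peptide at 50 nM final · Timing – 12 min plus 1 h, RT · Detection – bead flow cytometry, FITC channel · Read-out basis – inhibition as reduced fluorescein signal on beads, percent · Medium – PBS plus Tween 20 (0.05%) and BSA (0.1%)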
NALP3 yeast inh = inhibitors of NALP3 inflammasome in yeast | Yeast reconstituted NLRP3/ASC/caspase-1, beta-gal luminescence, 24 h | inhibition, % at 10 µM | 330,000 compounds, 0.39% hits | AID 2825;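 active means inhibition of 50% or more; inactive means inhibition below 50%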;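 further: plate controls were induced DMSO wells for no effect and uninduced yeast grown without galactose for full effect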
ALR inh = human ALR oxidase inhibition via reduced H2O2. P55789. purified ALR, DTT oxidation, H2O2 HRP-luminol luminescence. inhibition, % (concentration not given with the values). 290,000 compounds, 3.8% hits. AID 485317;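 active means mean replicate inhibition above about 79%, with every replicate also reaching it, limit read from the data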
DSG3 Ab inh = inhibitors of pemphigus antibody binding to human desmoglein-3; 310,000 compounds, 0.48% hits; DSG3-coupled beads, scFv-anti-DSG3-GFP binding, flow cytometry; active compounds read low; binding (percent of control), % at 10 µM; P32926;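 active means binding more than 3 SD below its plate's average and above zero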;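 further: hits lower antibody fragment binding to DSG3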
Target sequence (P32926 whole entry, looked up, the tested form may be a part): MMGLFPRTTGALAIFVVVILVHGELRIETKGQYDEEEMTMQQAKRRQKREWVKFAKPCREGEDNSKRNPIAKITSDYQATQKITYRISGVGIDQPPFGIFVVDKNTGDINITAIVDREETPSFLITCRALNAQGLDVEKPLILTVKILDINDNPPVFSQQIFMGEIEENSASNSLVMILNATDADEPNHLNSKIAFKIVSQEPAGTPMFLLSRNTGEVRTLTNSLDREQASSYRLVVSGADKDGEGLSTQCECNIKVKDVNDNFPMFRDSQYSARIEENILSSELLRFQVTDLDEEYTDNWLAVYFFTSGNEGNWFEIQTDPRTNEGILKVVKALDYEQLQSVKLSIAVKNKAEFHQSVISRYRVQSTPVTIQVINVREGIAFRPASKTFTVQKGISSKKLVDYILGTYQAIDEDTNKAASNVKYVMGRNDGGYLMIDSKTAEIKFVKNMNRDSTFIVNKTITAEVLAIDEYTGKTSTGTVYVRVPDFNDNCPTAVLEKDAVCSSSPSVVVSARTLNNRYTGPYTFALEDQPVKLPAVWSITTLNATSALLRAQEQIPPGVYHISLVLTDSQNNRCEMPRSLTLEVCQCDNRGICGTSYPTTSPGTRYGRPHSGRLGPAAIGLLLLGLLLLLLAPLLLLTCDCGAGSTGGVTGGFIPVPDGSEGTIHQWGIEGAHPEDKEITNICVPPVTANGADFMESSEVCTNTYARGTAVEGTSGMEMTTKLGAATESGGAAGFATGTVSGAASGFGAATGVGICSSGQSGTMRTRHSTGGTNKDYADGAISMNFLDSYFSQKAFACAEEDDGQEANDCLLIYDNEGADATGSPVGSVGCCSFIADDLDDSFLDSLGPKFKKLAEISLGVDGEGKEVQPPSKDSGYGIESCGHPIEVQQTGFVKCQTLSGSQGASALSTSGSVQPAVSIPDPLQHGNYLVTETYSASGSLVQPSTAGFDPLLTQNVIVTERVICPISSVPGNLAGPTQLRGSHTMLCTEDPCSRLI
Arr-AP2 CP1 = human beta-arrestin and AP2 interaction inhibition, cherry pick; shares compounds with Arr AP2 block; GST-AP2 beads, FITC arrestin peptide binding, flow cytometry; GST-fused beta2-adaptin appendage, R879A mutant; inhibition, % at 10 µM; 1,300 compounds, 2% hits;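 active means inhibition above a set limit, roughly 3 SD of non-fluorescent compound noise, cut at about 38% in these data; inactive means inhibition at or below that limit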;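 further: loss of bead fluorescence from 50 nM FITC arrestin peptide bound to appendage; 0% = negative control wells and 100% = excess unlabelled arrestin peptide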
GST-FITC bead = GST-GSH bead binding interference, counter-screen. shares compounds with Arr AP2 block. GST-fluorescein binding to GSH beads, fluorescence. inhibition, % at 10 µM. 1,300 compounds, 2% hits. AID 588338;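 active means inhibition above 50%, about 3 SD of the inhibition seen with non-fluorescent compounds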;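 further: fluorescein maleimide labelled GST captured on 4 micron glutathione beads; higher means more loss of bead fluorescence from quenching or blocked binding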
The depositor's hits bear a star; ? = inconclusive; . = no result shown.

SMILES	NALP1 yeast inh	PolyA inh	Arr AP2 block	NALP3 yeast inh	ALR inh	DSG3 Ab inh	Arr-AP2 CP1	GST-FITC bead
COc1ccc(NC(=O)Nc2cc3oc4ccccc4c3cc2OC)cc1	17	-10	1	22	0	89	-11	1
CC(C)c1ccc2[nH]c(O)c(N=NC(=O)c3cccc(S(=O)(=O)Nc4ccccc4Cl)c3)c2c1	17	0	100*	13	.	90	-4	-5
COc1ccc(NC(=S)N2CCCC(c3nc4ccc(C)cc4[nH]3)C2)cc1 (stereo unspecified)	-4	-6	57*	23	13	94	-10	-3
O=C(c1ccco1)N1CCN(S(=O)(=O)c2ccc3c(c2)OCCO3)CC1	1	5	96*	-2	-8	109	2	2
Cc1ccc(SCC(=O)NNC(=O)CCS(=O)(=O)c2ccc(C)cc2)cc1	.	.	54*	15	-10	106	2	-2
COC1=CC(=Cc2c(N)n3nc(CC(=O)N4CCCCC4)sc3nc2=O)C=C(OC)C1=O	14	-4	15	-4	5	?	.	.
O=C(NCC(c1ccco1)N1CCCC1)c1ccc(Cl)c(S(=O)(=O)N2CCc3ccccc32)c1 (stereo unspecified)	.	.	5	9	-1	174	.	.
CCc1ccc(S(=O)(=O)Nc2ccc(O)c3c(=O)cc(-c4ccccc4Cl)oc23)cc1	5	-13	2	12	3	103	.	.
CCOCCCNS(=O)(=O)c1ccc(NC(=O)c2ccc(OC)c([N+](=O)[O-])c2)cc1	14	7	56*	21	2	101	10	7
Cc1ccccc1CNC(=O)CCCn1ncn2c(cc3occc32)c1=O	13	-18	30	3	-1	99	.	.
COc1cc2c3nc4n(c(=O)c3n(CC(=O)NCC3CCCO3)c2cc1OC)CCS4 (stereo unspecified)	15	16	-2	17	-6	93	.	.
Cc1cccc2sc(NNC(=O)C3=COCCO3)nc12	-9	27	22	12	26	108	.	.
COc1ccc(C(=O)Nc2cc3c(cc2N2CCCCC2)n(C)c(=O)n3C)cc1OC	18	17	.	7	.	109	-5	.
C[C@@H](NCCCn1cnc2c(OCc3ccccc3)ncnc21)c1cccc2ccccc12	.	.	62*	.	.	103	1	-4
CCOc1ccc(NC(=O)COC(=O)C2C3CC4OC(=O)C2C4C3)cc1 (stereo unspecified)	13	14	4	24	-3	.	.	.
C/C(=N\NC(=O)c1cc(-c2ccncc2)nc2ccccc12)c1ccc(N2CCOCC2)cc1	8	-10	111*	12	-8	98	-13	0
CCN1C(=O)c2ccc(C(=O)Nc3c(C)cc(C)cc3C)cc2C1=O	11	8	2	26	1	117	.	.
Cn1c(N)c(C(=O)COC(=O)c2ccccc2C(F)(F)F)c(=O)n(C)c1=O	.	.	-10	9	-6	105	-3	-3
Clc1cc(Br)ccc1NCc1cccnc1	20	-15	14	37	5	96	.	.
CCOc1ccccc1CNC(=O)CCCn1ncn2c(cc3occc32)c1=O	4	10	64*	8	6	104	9	1
O=C(COc1ccccc1Br)NC(=O)NC1CCCC1	.	.	56*	6	.	100	-7	-8
COc1ccc(CCNCC(O)Cn2c3ccccc3c3ccccc32)cc1OC (stereo unspecified)	9	17	58*	20	-9	103	1	4
CCN(CC(=O)Nc1c(F)cccc1F)C(=O)CCNS(=O)(=O)c1ccc(C)c(C)c1	.	12	58*	15	-5	100	-4	0
O=C(CN1C(=O)CSc2ncccc21)Nc1cccc(Cl)c1	9	-18	-2	7	4	105	.	.
Cc1cc(C)nc(NC(=NCCc2c[nH]c3ccccc23)NC(=O)c2ccco2)n1	-4	-13	83*	-3	4	95	-17	1
SMILES	NALP1 yeast inh	PolyA inh	Arr AP2 block	NALP3 yeast inh	ALR inh	DSG3 Ab inh	Arr-AP2 CP1	GST-FITC bead
O=S(=O)(c1ccccc1F)N1CCN(CCc2ccccc2)CC1	10	-8	1	39	.	100	.	.
Cc1cccc(OC(C)C(=O)Nc2ccc3c(c2)OCCO3)c1 (stereo unspecified)	.	.	-13	.	.	101	-3	-11
CCCn1c(SCC(=O)Nc2nonc2C)nnc1-c1ccoc1C	3	0	4	-5	-16	99	.	.
C[C@@H]1CN([C@@H](C)CO)C(=O)CCCn2nncc2CO[C@@H]1CN(C)C(=O)c1ccncc1	.	.	.	.	.	103	.	.
COc1ccc(S(=O)(=O)N(C)C[C@H]2Oc3ccc(NS(=O)(=O)c4cn(C)cn4)cc3C(=O)N([C@H](C)CO)C[C@@H]2C)cc1	.	.	73*	22	.	94	0	-3
CC(=O)c1cccc(NC(=S)NC2CCCCCCC2)c1	-6	.	-10	14	0	112	.	.
O=C(Oc1c(-c2ccccc2)c(=O)n2c3c(cccc13)CC2)c1ccccc1	7	-10	-14	-25	4	97	.	.
Oc1[nH]c2c(Cl)cc(Cl)cc2c1N=NC(=S)NCC1CCCO1 (stereo unspecified)	6	-24	104*	24	-11	95	20	1
O=C(C1=C[C@@H](c2coc3ccccc3c2=O)C[C@@H](OCc2ccc(CO)cc2)O1)N1CCN(Cc2ccc3c(c2)OCO3)CC1	16	4	23	10	.	99	.	.
N/C(=N\OC(=O)c1ccc2c(c1)OCO2)c1cccc([N+](=O)[O-])c1	1	-5	3	8	64	98	.	.
Cc1ccc(NC(=O)N2CCCCCC2)cc1C	6	-4	63*	20	7	103	-14	-4
N/C(=N\OC(=O)CC1CCCCC1)c1ccc(Br)cc1	2	-39	-1	23	4	104	.	.
O=C(O)CN1C(=O)/C(=C/c2ccccc2Cl)Oc2ccccc21	7	2	-4	26	4	91	.	.
COc1ccc(Nc2nc3cc(C)ccc3cc2C#N)c(OC)c1	-30	6	91*	3	-20	240	12	75*
COc1ccc(N2CCN(S(=O)(=O)CCNC(=O)/C=C/c3ccc4c(c3)OCO4)CC2)cc1	.	16	63*	14	-9	91	0	-1
Cc1cccc(OCC(=O)NCc2nc(-c3ccccc3)no2)c1	22	-10	32	24	7	103	.	.
